Data on two molecules can be found in ChEMBL document CHEMBL3877303 (J Med Chem, 2017).

In one data set the test system is GIST882. Description: Induction of apoptosis in human GIST882 cells assessed as cleavage of PARP at 0.1 to 3 uM by Western blot analysis. Format: functional, cell-based. The method, boiled down:
(§1)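 Cells were treated with DMSO or serially diluted compound for the indicated periods. They were washed in ice-cold PBS and lysed in RIPA buffer with protease/phosphatase inhibitors, and protein was quantified by BCA. Lysates were resolved by SDS-PAGE, transferred to PVDF and blocked in 5% milk/TBST. Blots were probed for PARP and caspase-3, with β-actin as loading control, and detected by ECL.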
For orientation: Immunoblotting shows a protein as a band on a membrane.

The target of data set [1] is T1, Mast/stem cell growth factor receptor Kit (Homo sapiens, UniProt P10721). Description: Inhibition of c-KIT autophosphorylation at Y823 in human GISTT1 cells at 0.03 to 10 uM measured after 2 hrs by immunoblotting. Format: cell-based. In outline: (§2)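 After an ice-cold PBS wash, cells were lysed in RIPA buffer (50 mM Tris pH 8.0) with protease and phosphatase inhibitors, and protein was quantified by BCA. Lysates were run on SDS-PAGE, transferred to PVDF and blocked in 5% milk/TBST. Phospho- and total proteins were probed by immunoblot with ECL detection; β-actin served as loading control.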

Data set [2] deals with Platelet-derived growth factor receptor beta (Homo sapiens, UniProt P09619). The data set can be described thus: Inhibition of recombinant His-tagged human PDGFR-beta cytoplasmic domain (558 to 1106 residues) expressed in baculovirus expression system assessed as residual activity at 1 uM by KINOMEscan binding assay relative to control.
A short description of data set [3]: AUC (0 to infinity) in Sprague-Dawley rat at 1 mg/kg, iv. To be noted: in vivo. Format: ADME, organism-based. Set-up: dose 1 mg/kg, route intravenous, time infinity. In outline: (§3)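 Male Sprague-Dawley rats aged six to eight weeks were fasted overnight and then dosed iv or orally. Blood (~0.2 mL) was drawn from the jugular vein into heparin and kept on ice. Sampling was at 1 min to 8 h for iv and 5 min to 24 h for oral. Plasma was separated by centrifugation at 2-8 °C and stored at -80 °C until analysis.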

Data set [4] is described as follows: Antiproliferative activity against human MEG01 cells measured after 72 hrs by CellTiter-Glo or CCK8 assay. The format is functional. The note with it: MEG-01, 72 h. (In general: Cellular ATP, detected with luciferase, serves as a proxy for viable cell number.)
Data set [5] has as its target T1, Mast/stem cell growth factor receptor Kit. The data set can be described thus: Inhibition of recombinant C-terminal polyhistidine-tagged human c-KIT expressed in mammalian expression system assessed as residual activity at 1 uM using Tyr 06 peptide as substrate measured after 1hr by FRET based Z'Lyte assay relative to control.
Data set [6] concerns the target T2, BCR/ABL p210 fusion protein (Homo sapiens, UniProt A1Z199). Description: Inhibition of BCR/ABL p210 fusion protein mediated signaling pathways assessed as reduction in ERK phosphorylation at T202/Y204 in human K562 cells at 0.01 to 3 uM measured after 2 hrs by immunoblotting. The format is cell-based. The method, boiled down:
as §2

For data set [7], the target named is T1, Mast/stem cell growth factor receptor Kit. Description: Inhibition of c-KIT mediated signaling pathways assessed as reduction in STAT3/5 phosphorylation at Y705/Y694 in human GIST882 cells at 0.03 to 10 uM measured after 2 hrs by immunoblotting. Format: cell-based. In outline: as §2
The target of data set [8] is T2, BCR/ABL p210 fusion protein. The data set can be described thus: Inhibition of BCR/ABL p210 fusion protein mediated signaling pathways assessed as reduction in Stat5 phosphorylation at Y694 in human K562 cells at 0.01 to 3 uM measured after 2 hrs by immunoblotting. Format: cell-based. In outline:
as §2

The target in data set [9] is Macrophage colony-stimulating factor 1 receptor (Homo sapiens, UniProt P07333). The data set can be described thus: Inhibition of recombinant His-tagged human CSF1R cytoplasmic domain expressed in baculovirus expression system measured after 1 hr by FRET based Z'Lyte assay. The method, boiled down: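 Z'-LYTE FRET biochemical kinase assay run by Invitrogen on selected kinases identified from binding profiling; IC50 from dose-response.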

A short description of data set [10]: Cmax in Sprague-Dawley rat at 1 mg/kg, iv. The format is ADME, organism-based. More on the design: dose 1 mg/kg, route intravenous. The note with it: in vivo. In outline: as §3
Data set [11] concerns the target T1, Mast/stem cell growth factor receptor Kit. Description: Inhibition of c-KIT mediated signaling pathways assessed as reduction in S6K phosphorylation at T389 in human GISTT1 cells at 0.03 to 10 uM measured after 2 hrs by immunoblotting. Format: cell-based. The method, boiled down: as §2
Data set [12] in a line: Oral bioavailability in Sprague-Dawley rat at 10 mg/kg. Format: ADME, organism-based. The note with it: in vivo. In outline: (§4)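 Male Sprague-Dawley rats, 6-8 weeks old, fasted overnight, dosed iv or po. Jugular vein blood (~0.2 mL, heparin) sampled at 1 min to 8 h (iv) or 5 min to 24 h (po). Plasma separated by centrifugation at 2-8 °C and stored at -80 °C before analysis.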

The target in data set [13] is T2, BCR/ABL p210 fusion protein. The data set can be described thus: Inhibition of BCR/ABL p210 fusion protein autophosphorylation at Y245 in human KU812 cells at 0.01 to 3 uM measured after 2 hrs by immunoblotting. The format is cell-based. The method, boiled down: as §2
Data set [14] has as its system Mast/stem cell growth factor receptor Kit (Homo sapiens), P10721 [D816V]. The data set can be described thus: Inhibition of Tel-fused c-KIT D816V mutant (unknown origin) expressed in BAF3 cells assessed as growth inhibition measured after 72 hrs by CellTiter-Glo or CCK8 assay. Format: cell-based. In outline:
(§5)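 BaF3 lines were made by retroviral transduction with kinase-fusion MSCV vectors packaged in HEK293T cells. Cells were selected with puromycin for 48 h, then selected again without IL-3 so growth depends on the introduced kinase. […] They were seeded at 1 to 2.5×10^4 cells/mL with compound dilutions and incubated 72 h. Viability was read by CellTiter-Glo luminescence or CCK-8 absorbance (450/655 nm), normalized to DMSO control; GI50 was curve-fitted from triplicate tests.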

Data set [15] deals with T1, Mast/stem cell growth factor receptor Kit. The data set can be described thus: Inhibition of c-KIT mediated signaling pathways assessed as reduction in Stat3/5 phosphorylation at Y705/Y694 in human GISTT1 cells at 0.03 to 10 uM measured after 2 hrs by immunoblotting. Format: cell-based. In outline:
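GIST-T1 cells treated with DMSO or serially diluted compound for 2 h. Cells lysed in RIPA buffer with protease/phosphatase inhibitors, protein quantified by BCA, SDS-PAGE, PVDF transfer, milk block, primary/secondary antibodies, ECL detection; beta-actin loading control.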

In another data set the test system is KU812 cell line. Description: Induction of apoptosis in human KU812 cells assessed as increase in cleaved caspase-3 level at 0.1 to 3 uM by Western blot analysis. The format is functional, cell-based. In outline: as §1
The next data set deals with MEG-01. Description: Induction of apoptosis in human MEG01 cells assessed as cleavage of PARP at 0.1 to 3 uM by Western blot analysis. The format is functional, cell-based. The method, boiled down:
as §1

Data set [16] in a line: Tmax in Sprague-Dawley rat at 10 mg/kg, po. To be noted: in vivo. The format is ADME, organism-based. The method, boiled down: as §4
Data set [17] deals with Mast/stem cell growth factor receptor Kit (Homo sapiens), P10721 [L576P]. Description: Inhibition of Tel-fused c-KIT L576P mutant (unknown origin) expressed in BAF3 cells assessed as growth inhibition measured after 72 hrs by CellTiter-Glo or CCK8 assay. Format: cell-based. In outline: as §5
In data set [18] the target is T1, Mast/stem cell growth factor receptor Kit. The note with it: 1 uM.
Data set [19] has the same target. To be noted: 1 uM. The source holds these as a separate data set.
For data set [20] the target is unchanged. The note with it: GISTT1, 1 uM.
Data set [21] can be described thus: Cell cycle arrest in human MEG01 cells assessed as accumulation at G0/G1 phase at 1 uM after 24 hrs by propidium iodide/RNase staining based flow cytometry. Format: functional. The note with it: MEG-01. The method, boiled down:
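Cells were exposed to serially diluted compound, then fixed in cold 70% ethanol overnight at -20 °C. They were stained with PI/RNase buffer for DNA-content cell-cycle analysis.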

Each structure is given as a SMILES string. Active and inactive are the calls of the source. The rule behind the calls is not given here.

As a reminder, the AUC(0-inf) is total exposure, with the tail of the curve extrapolated. The low end stands for less exposure, the high end for more exposure. By GI50 is commonly meant the concentration giving 50% growth inhibition. Usually IC50 stands for the concentration that inhibits the measured activity by half. As a reminder, the Cmax is the peak of the concentration-time curve. One may read the bioavailability as the share of a dose that reaches the circulation, judged against a reference dose that is usually intravenous. Higher therefore signals good availability. One may read the Tmax as the time at which the peak concentration occurs.

T1 sequence (P10721 whole entry): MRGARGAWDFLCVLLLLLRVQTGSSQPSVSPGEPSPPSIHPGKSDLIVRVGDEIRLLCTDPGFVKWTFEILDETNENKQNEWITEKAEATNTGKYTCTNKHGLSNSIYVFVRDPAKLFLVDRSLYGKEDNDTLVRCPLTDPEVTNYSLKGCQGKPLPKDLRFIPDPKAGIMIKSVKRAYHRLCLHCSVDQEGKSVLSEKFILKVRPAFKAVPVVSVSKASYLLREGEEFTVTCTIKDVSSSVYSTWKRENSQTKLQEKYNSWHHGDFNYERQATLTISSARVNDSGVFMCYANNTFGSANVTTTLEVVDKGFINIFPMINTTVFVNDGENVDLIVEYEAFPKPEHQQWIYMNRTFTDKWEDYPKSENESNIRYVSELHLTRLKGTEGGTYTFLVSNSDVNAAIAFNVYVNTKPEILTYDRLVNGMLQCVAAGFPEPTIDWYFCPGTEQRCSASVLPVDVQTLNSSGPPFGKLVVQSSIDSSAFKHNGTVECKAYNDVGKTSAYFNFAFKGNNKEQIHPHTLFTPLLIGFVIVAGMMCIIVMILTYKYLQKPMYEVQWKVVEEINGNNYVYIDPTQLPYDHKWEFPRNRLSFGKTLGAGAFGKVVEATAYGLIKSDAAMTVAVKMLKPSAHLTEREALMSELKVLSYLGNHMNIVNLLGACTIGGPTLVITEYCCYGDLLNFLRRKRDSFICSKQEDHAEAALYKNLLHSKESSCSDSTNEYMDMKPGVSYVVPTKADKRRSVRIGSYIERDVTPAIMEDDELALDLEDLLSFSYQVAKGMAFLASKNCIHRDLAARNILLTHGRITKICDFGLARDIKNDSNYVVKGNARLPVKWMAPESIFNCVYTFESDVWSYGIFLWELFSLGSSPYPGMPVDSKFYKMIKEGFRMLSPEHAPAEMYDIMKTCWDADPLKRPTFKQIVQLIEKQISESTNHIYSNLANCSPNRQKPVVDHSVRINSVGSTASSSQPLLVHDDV
T2 sequence (A1Z199 1-97): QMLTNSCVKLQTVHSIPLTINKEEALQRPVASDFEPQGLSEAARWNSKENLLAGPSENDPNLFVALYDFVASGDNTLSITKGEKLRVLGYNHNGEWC
Chain of Mast/stem cell growth factor receptor Kit (Homo sapiens), P10721 [D816V] (P10721 whole entry D816V, the tested form may be a part): as the sequence (P10721 whole entry) above, with D816V counted along it
Chain of Macrophage colony-stimulating factor 1 receptor (P07333 whole entry, the tested form may be a part): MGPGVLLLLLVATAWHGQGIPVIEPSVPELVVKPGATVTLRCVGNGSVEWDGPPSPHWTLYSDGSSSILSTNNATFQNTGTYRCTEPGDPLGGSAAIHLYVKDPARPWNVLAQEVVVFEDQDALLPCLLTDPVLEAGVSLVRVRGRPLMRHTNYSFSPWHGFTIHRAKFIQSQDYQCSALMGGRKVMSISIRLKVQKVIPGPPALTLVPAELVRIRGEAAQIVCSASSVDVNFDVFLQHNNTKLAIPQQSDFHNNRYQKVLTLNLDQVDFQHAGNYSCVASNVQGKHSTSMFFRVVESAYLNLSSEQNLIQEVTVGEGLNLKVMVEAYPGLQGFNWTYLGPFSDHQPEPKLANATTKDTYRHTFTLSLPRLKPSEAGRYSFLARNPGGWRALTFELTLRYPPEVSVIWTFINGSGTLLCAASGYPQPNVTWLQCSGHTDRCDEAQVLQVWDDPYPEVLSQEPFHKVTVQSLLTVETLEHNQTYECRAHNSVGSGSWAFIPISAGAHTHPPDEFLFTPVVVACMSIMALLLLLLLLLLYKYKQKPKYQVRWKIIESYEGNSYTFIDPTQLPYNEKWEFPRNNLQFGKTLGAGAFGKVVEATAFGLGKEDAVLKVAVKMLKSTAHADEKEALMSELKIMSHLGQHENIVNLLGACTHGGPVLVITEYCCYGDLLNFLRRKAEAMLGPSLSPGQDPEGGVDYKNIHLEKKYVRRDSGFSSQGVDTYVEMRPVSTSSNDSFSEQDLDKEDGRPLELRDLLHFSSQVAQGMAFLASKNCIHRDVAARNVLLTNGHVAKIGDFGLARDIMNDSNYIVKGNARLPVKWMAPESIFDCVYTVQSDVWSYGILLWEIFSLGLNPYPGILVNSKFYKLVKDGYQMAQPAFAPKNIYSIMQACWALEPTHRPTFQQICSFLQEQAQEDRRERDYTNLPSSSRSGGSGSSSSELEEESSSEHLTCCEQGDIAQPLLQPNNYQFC
Chain of Mast/stem cell growth factor receptor Kit (Homo sapiens), P10721 [L576P] (P10721 whole entry L576P, the tested form may be a part): as the sequence (P10721 whole entry) above, with L576P counted along it
Chain of Platelet-derived growth factor receptor beta (P09619 whole entry, the tested form may be a part): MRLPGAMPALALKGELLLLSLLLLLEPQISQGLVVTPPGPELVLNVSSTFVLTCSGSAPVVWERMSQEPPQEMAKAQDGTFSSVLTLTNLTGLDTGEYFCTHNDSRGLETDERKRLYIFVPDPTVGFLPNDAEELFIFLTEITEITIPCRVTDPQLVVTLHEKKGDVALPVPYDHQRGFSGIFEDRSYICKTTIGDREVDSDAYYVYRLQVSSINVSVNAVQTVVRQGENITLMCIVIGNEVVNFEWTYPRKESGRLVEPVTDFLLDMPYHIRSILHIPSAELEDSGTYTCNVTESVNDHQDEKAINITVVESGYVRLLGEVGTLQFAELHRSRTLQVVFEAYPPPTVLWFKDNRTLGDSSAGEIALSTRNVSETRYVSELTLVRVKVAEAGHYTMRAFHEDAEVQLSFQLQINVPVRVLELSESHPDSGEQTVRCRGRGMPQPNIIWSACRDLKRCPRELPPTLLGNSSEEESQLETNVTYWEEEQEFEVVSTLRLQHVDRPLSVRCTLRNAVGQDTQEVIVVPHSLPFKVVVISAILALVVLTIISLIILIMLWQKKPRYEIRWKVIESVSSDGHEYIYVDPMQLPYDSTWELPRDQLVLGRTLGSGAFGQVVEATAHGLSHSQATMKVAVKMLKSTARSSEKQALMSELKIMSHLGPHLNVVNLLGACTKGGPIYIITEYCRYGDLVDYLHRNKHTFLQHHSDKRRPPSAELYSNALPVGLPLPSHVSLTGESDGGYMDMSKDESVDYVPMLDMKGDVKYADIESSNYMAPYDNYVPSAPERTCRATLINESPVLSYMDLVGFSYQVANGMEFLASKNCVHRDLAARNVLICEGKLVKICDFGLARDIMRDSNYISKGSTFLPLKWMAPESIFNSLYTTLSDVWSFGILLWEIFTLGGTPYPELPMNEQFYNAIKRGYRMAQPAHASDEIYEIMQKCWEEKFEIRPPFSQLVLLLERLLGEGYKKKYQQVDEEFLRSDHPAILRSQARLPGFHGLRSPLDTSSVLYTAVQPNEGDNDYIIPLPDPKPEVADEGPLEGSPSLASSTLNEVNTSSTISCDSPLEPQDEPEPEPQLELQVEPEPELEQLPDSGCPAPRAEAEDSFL

For `Cc1ccc(C(=O)N2CCC(Oc3cc(NC(=O)c4ccc(CN5CCN(C)CC5)c(C(F)(F)F)c4)ccc3C)CC2)cn1`, the result in the data set with GIST882, with KU812 cell line and with MEG-01 was Active. In addition, the inhibition entry in data set [1], in data set [6], in [7], in data set [8], in [11] and in data set [13] was “Active” each time. Besides, the inhibition result in [15] is “Active”. Also, the values for the Activity in data set [2] and in [5] were 0.3% and 0.8%, respectively. The molecule further came in with an area under the curve AUC(0-inf) in data set [3] of 558 ng·h/mL. Further, the values for the GI50 in data set [4], in [14] and in data set [17] were 20 nM, 5060 nM and 221 nM, respectively. For the same molecule, the IC50 in data set [9] worked out at 227 nM. This molecule also registered a Cmax in data set [10] of 825 ng/mL. In data set [12], this molecule gave a bioavailability of 47.5%. In addition, the Tmax in [16] was 6 h.
With `Cc1ccc(NC(=O)c2ccc(CN3CCN(C)CC3)cc2)cc1Nc1nccc(-c2cccnc2)n1` [IMATINIB], the inhibition result in data set [18], in data set [19] and in data set [20] was “Active” each time. The result in [21] was Active.
